Measurements from ChEMBL document CHEMBL4000215, “A structure-guided optimization of pyrido[2,3-d]pyrimidin-7-ones as selective inhibitors of EGFRL858R/T790M mutant with improved pharmacokinetic properties” (Eur J Med Chem, 2017).

Legend:
NCI-H1975 = experiment: Antiproliferative activity against human NCI-H1975 cells harboring EGFR L858R/T790M double mutant after 72 hrs by SRB assay; format: functional, cell-based; conditions: NCI-H1975, 72 h
Method in brief: (§1)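 Cells were cultured in RPMI 1640 with 10% FBS and 1% penicillin-streptomycin at 37 °C in 5% CO2, and their EGFR gene was sequenced before use. They were exposed to a range of compound concentrations for 72 h, and growth was read by sulforhodamine B staining. IC50 came from non-linear regression with a sigmoidal dose-response model.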

[1] = biological target: T1, Epidermal growth factor receptor (Homo sapiens, UniProt P00533); experiment: Inhibition of N-terminal 6His/TEV protease cleavage site-tagged wild type human EGFR using poly (Glu,Tyr) 4:1 as substrate after 1 hr by ELISA
A-431 = experiment: Antiproliferative activity against human A431 cells harboring wild type EGFR after 72 hrs by SRB assay; format: cell-based; conditions: A-431, 72 h; method in brief: as §1
[2] = biological target: Epidermal growth factor receptor (Homo sapiens, UniProt P00533, L858R/T790M); experiment: Inhibition of N-terminal 6His/TEV protease cleavage site-tagged human EGFR L858R/T790M double mutant (696 to 1022 residues) using poly (Glu,Tyr) 4:1 as substrate after 1 hr by ELISA
[3] = Cmax in Sprague-Dawley rat at 25 mg/kg administered via oral gavage by LC-MS/MS analysis; format: ADME, organism-based; parameters: dose 25 mg/kg, route oral; conditions: in vivo
Method in brief: (§2)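 Male Sprague-Dawley rats (180-300 g, n = 3 per route) were given a single dose, either 5 mg/kg iv or 25 mg/kg by oral gavage. Vehicle was 5% DMSO, 40% PEG400 and saline. Orbital sinus blood (0.2 mL) was taken into heparinized tubes at 0 min to 24 h. Plasma was stored at -80 °C and assayed by LC-MS/MS, and PK parameters were then calculated.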

[4] = Tmax in Sprague-Dawley rat at 25 mg/kg administered via oral gavage by LC-MS/MS analysis; format: ADME, organism-based; conditions: in vivo; method in brief: as §2
[5] = (§3) AUC (0 to infinity) in Sprague-Dawley rat at 5 mg/kg, iv by LC-MS/MS analysis; format: ADME, organism-based; parameters: dose 5 mg/kg, time infinity, route intravenous; conditions: Sprague-Dawley, in vivo; method in brief: as §2
[6] = Oral bioavailability in Sprague-Dawley rat at 25 mg/kg administered via gavage by LC-MS/MS analysis; format: ADME, organism-based; conditions: in vivo; method in brief: as §2
[7] = (§4) Apparent clearance in Sprague-Dawley rat at 5 mg/kg, iv by LC-MS/MS analysis; format: ADME, organism-based; conditions: Sprague-Dawley, in vivo, read-out: CL(app) (converted); method in brief: as §2
[8] = AUC (0 to infinity) in Sprague-Dawley rat at 25 mg/kg administered via oral gavage by LC-MS/MS analysis; format: ADME, organism-based; parameters: dose 25 mg/kg, route oral, time infinity; conditions: in vivo; method in brief: as §2
[9] = Cmax in Sprague-Dawley rat at 5 mg/kg, iv by LC-MS/MS analysis; format: ADME, organism-based; parameters: dose 5 mg/kg, route intravenous; conditions: in vivo; method in brief: as §2
[10] = biological target: T1, Epidermal growth factor receptor; experiment: Inhibition of EGF-stimulated wild type EGFR phosphorylation in human A431 cells at 3 to 300 nM preincubated for 4 hrs followed by EGF stimulation measured after 10 mins by Western blot analysis; conditions: a431, 10 min, 0.3 µM
[11] = biological target: T1, Epidermal growth factor receptor; experiment: Inhibition of EGF-stimulated wild type EGFR in human A431 cells assessed as decrease in ERK phosphorylation at 3 to 300 nM preincubated for 4 hrs followed by EGF stimulation measured after 10 mins by Western blot analysis; conditions: a431, 10 min, 0.3 µM
Rattus norvegicus [12] = experiment: as §3; format: ADME, organism-based; parameters: dose 5 mg/kg, time infinity, route intravenous; conditions: in vivo; method in brief: as §2
Rattus norvegicus [13] = experiment: as §4; format: ADME, organism-based; conditions: in vivo; method in brief: as §2

Chain of Epidermal growth factor receptor (Homo sapiens, UniProt P00533, L858R/T790M) (P00533 25-1210 T790M/L858R limits assumed): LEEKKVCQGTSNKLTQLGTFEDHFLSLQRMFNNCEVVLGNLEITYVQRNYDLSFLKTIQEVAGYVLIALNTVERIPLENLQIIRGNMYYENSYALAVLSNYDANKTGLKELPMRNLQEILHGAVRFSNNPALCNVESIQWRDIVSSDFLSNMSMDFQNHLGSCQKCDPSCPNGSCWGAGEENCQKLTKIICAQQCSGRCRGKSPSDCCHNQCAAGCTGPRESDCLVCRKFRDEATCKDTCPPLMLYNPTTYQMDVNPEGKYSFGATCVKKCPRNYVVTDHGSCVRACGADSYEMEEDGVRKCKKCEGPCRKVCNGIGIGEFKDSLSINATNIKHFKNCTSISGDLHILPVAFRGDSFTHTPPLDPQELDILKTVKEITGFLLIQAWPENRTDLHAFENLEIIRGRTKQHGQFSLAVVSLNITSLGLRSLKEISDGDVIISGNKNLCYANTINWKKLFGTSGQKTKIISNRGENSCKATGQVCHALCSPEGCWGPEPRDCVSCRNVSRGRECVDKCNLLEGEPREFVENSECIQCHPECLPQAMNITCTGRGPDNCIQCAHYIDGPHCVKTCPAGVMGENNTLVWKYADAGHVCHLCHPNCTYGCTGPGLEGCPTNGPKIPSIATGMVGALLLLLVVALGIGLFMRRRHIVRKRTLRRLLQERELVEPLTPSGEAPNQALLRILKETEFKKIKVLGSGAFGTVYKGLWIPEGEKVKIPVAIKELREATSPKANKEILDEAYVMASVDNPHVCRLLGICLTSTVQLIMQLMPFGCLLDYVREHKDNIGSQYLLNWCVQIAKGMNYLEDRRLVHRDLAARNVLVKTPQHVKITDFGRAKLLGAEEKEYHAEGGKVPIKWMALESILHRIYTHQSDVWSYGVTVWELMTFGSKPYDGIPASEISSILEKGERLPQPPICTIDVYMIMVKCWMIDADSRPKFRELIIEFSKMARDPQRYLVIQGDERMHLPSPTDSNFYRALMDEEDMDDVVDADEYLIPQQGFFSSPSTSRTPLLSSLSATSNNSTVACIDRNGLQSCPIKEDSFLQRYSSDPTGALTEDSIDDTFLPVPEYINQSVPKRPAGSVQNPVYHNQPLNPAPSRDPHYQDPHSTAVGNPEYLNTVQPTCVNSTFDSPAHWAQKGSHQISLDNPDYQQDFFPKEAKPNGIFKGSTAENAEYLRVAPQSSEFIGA
T1 sequence (P00533 whole entry): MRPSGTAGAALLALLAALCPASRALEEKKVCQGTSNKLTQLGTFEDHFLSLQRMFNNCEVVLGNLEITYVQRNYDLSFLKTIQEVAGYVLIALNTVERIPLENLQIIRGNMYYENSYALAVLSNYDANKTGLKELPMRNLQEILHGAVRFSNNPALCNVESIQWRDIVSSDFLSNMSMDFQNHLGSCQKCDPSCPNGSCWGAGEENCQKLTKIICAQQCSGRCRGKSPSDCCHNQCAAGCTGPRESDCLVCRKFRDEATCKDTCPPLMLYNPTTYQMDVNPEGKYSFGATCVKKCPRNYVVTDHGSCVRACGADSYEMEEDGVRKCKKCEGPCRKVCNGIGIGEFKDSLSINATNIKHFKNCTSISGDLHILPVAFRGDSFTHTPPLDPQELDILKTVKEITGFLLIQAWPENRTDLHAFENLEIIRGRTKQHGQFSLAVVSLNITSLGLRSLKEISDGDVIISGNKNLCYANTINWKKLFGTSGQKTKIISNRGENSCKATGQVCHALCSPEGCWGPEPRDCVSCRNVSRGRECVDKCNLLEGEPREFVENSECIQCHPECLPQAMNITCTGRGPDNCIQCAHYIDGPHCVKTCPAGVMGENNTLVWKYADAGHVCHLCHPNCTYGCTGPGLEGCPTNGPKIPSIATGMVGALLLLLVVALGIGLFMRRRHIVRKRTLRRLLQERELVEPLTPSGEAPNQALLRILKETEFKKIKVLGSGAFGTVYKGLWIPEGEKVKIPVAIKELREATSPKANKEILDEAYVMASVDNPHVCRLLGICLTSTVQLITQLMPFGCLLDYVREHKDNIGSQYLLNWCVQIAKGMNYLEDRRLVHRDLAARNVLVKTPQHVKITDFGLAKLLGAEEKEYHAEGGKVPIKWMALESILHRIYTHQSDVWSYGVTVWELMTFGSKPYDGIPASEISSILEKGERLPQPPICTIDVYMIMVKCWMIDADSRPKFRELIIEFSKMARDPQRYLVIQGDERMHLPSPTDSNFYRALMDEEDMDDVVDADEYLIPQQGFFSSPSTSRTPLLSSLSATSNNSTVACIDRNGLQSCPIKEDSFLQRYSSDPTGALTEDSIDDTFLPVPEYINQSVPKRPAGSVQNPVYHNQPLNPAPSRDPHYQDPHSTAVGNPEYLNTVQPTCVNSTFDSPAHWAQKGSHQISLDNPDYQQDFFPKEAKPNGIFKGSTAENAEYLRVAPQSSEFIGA

IC50 (NCI-H1975)	IC50 [1]	IC50 (A-431)	IC50 [2]	Compound	further results
2 nM	330 nM	1400 nM		C=CC(=O)Nc1cccc(-n2c(=O)cc(C)c3cnc(Nc4ccc(N5CCN(C)CC5)cc4OC)nc32)c1	
8 nM	550 nM	2700 nM	2.5 nM	C=CC(=O)Nc1cccc(-n2c(=O)cc(C)c3cnc(Nc4nc5c(s4)CN(C)CC5)nc32)c1	
14 nM	166 nM	3520 nM	1.8 nM	C=CC(=O)Nc1cccc(-n2c(=O)cc(C)c3cnc(Nc4cnn(C5CCN(C)CC5)c4)nc32)c1	
				C=CC(=O)Nc1cccc(-n2c(=O)cc(C)c3cnc(Nc4ccc(N5CCN(C)CC5)cc4OC)nc32)c1.CS(=O)(=O)O	Cmax [3]: 83.1 ng/mL; Tmax [4]: 1.56 h; AUC(0-inf) [5]: 450 ng·h/mL; bioavailability [6]: 10.8%; clearance [7]: 190 mL/min/kg; AUC(0-inf) [8]: 243 ng·h/mL; Cmax [9]: 1370 ng/mL
				C=CC(=O)Nc1cc(-n2c(=O)cc(C)c3cnc(Nc4ccc(N5CCN(C)CC5)cc4OC)nc32)cc(C(F)(F)F)c1.CS(=O)(=O)O	Cmax [3]: 161 ng/mL; Tmax [4]: 2 h; AUC(0-inf) [5]: 831 ng·h/mL; bioavailability [6]: 16.1%; clearance [7]: 102 mL/min/kg; AUC(0-inf) [8]: 671 ng·h/mL; Cmax [9]: 2460 ng/mL
40 nM	182 nM	1390 nM	2 nM	C=CC(=O)Nc1cc(-n2c(=O)cc(C)c3cnc(Nc4ccc(N5CCN(C)CC5)cc4OC)nc32)cc(C(F)(F)F)c1	inhibition (INH) [10]: Not Active; inhibition (INH) [11]: Not Active
4 nM		1670 nM		C=CC(=O)Nc1cccc(-n2c(=O)cc(C)c3cnc(Nc4ccc(N5CC(C)N(C)C(C)C5)cc4OC)nc32)c1 (centres undefined)	
5200 nM		> 10000 nM		C=CC(=O)N1CC[C@@H](n2c(=O)cc(C)c3cnc(Nc4ccc(N5CCN(C)CC5)cc4OC)nc32)C1	
6 nM	208 nM	3250 nM	1.8 nM	C=CC(=O)Nc1cc(C)cc(-n2c(=O)cc(C)c3cnc(Nc4ccc(N5CCN(C)CC5)cc4OC)nc32)c1	
				C=CC(=O)Nc1cccc(-n2c(=O)cc(C)c3cnc(Nc4ccc(N5CCN(C)C(C)C5)cc4OC)nc32)c1.CS(=O)(=O)O (centres undefined)	Cmax [3]: 155 ng/mL; Tmax [4]: 1.67 h; AUC(0-inf) [5]: 433 ng·h/mL; bioavailability [6]: 24.3%; clearance [7]: 197 mL/min/kg; AUC(0-inf) [8]: 526 ng·h/mL; Cmax [9]: 1330 ng/mL
30 nM	97 nM	1130 nM	3.3 nM	C=CC(=O)Nc1cc(-n2c(=O)cc(C)c3cnc(Nc4ccc(N5CC(C)N(C)C(C)C5)cc4OC)nc32)cc(C(F)(F)F)c1 (centres undefined)	
120 nM	24 nM	1440 nM	2.4 nM	C=CC(=O)Nc1cc(C(C)C)cc(-n2c(=O)cc(C)c3cnc(Nc4ccc(N5CCN(C)CC5)cc4OC)nc32)c1	
289 nM	445 nM	4000 nM	4.2 nM	C=CC(=O)Nc1cccc(-n2c(=O)cc(C)c3cnc(Nc4cnn(CCN(C)C)c4)nc32)c1	
81 nM	36.9 nM	3620 nM	2.3 nM	C=CC(=O)Nc1cc(-n2c(=O)cc(C)c3cnc(Nc4ccc(N5CCN(C)CC5)cc4OC)nc32)ccc1C	
64 nM	46.8 nM	2380 nM	1.4 nM	C=CC(=O)Nc1cccc(-n2c(=O)cc(C)c3cnc(Nc4ccc(N5CCN(C)CC5)nc4)nc32)c1	
0.1 nM	26 nM	817 nM	0.8 nM	C=CC(=O)Nc1cc(F)cc(-n2c(=O)cc(C)c3cnc(Nc4ccc(N5CCN(C)CC5)cc4OC)nc32)c1	
18 nM	169 nM	706 nM	1.2 nM	C=CC(=O)Nc1cccc(-n2c(=O)cc(C)c3cnc(Nc4ccc(N5CCN(C)C(C)C5)cc4OC)nc32)c1 (centres undefined)	
762 nM		> 10000 nM		C=CC(=O)N1CC[C@H](n2c(=O)cc(C)c3cnc(Nc4ccc(N5CCN(C)CC5)cc4OC)nc32)C1	
				C=CC(=O)Nc1cc(-n2c(=O)cc(C)c3cnc(Nc4ccc(N5CC(C)N(C)C(C)C5)cc4OC)nc32)cc(C(F)(F)F)c1.CS(=O)(=O)O (centres undefined)	Cmax [3]: 17.4 ng/mL; Tmax [4]: 6 h; AUC(0-inf) [5]: 410 ng·h/mL; bioavailability [6]: 4.38%; clearance [7]: 205 mL/min/kg; AUC(0-inf) [8]: 89.7 ng·h/mL; Cmax [9]: 592 ng/mL
				C=CC(=O)Nc1cc(-n2c(=O)cc(C)c3cnc(Nc4ccc(N5CCN(C)C(C)C5)cc4OC)nc32)cc(C(F)(F)F)c1.CS(=O)(=O)O (centres undefined)	Cmax [3]: 21.4 ng/mL; Tmax [4]: 1.67 h; AUC (Rattus norvegicus [12]): 398.48 ng·h/mL; bioavailability [6]: 5.58%; CL(app) (Rattus norvegicus [13]): 37.5 mL/min/kg; AUC(0-inf) [8]: 111 ng·h/mL; Cmax [9]: 259 ng/mL
4 nM	57 nM	1150 nM	1.8 nM	C=CC(=O)Nc1cc(Br)cc(-n2c(=O)cc(C)c3cnc(Nc4ccc(N5CCN(C)CC5)cc4OC)nc32)c1	
197 nM	> 1000 nM	660 nM	17.7 nM	C=CC(=O)Nc1cc(-n2c(=O)cc(C)c3cnc(Nc4ccc(N5CCN(C)CC5)cc4OC)nc32)cc(C(C)(C)C)c1	
2240 nM	> 1000 nM	> 10000 nM	> 1000 nM	C=CC(=O)N1CCC(n2c(=O)cc(C)c3cnc(Nc4ccc(N5CCN(C)CC5)cc4OC)nc32)CC1	
142 nM	472 nM	1050 nM	3.4 nM	C=CC(=O)Nc1cc(CC)cc(-n2c(=O)cc(C)c3cnc(Nc4ccc(N5CCN(C)CC5)cc4OC)nc32)c1	
				C=CC(=O)Nc1cccc(-n2c(=O)cc(C)c3cnc(Nc4ccc(N5CC(C)N(C)C(C)C5)cc4OC)nc32)c1.CS(=O)(=O)O (centres undefined)	Cmax [3]: 64.4 ng/mL; Tmax [4]: 4 h; AUC(0-inf) [5]: 622 ng·h/mL; bioavailability [6]: 13.3%; clearance [7]: 135 mL/min/kg; AUC(0-inf) [8]: 613 ng·h/mL; Cmax [9]: 772 ng/mL
12 nM	66 nM	1710 nM	1.6 nM	C=CC(=O)Nc1cc(-n2c(=O)cc(C)c3cnc(Nc4ccc(N5CCN(C)C(C)C5)cc4OC)nc32)cc(C(F)(F)F)c1 (centres undefined)	
7 nM	33.1 nM	1430 nM	0.6 nM	C=CC(=O)Nc1cc(Cl)cc(-n2c(=O)cc(C)c3cnc(Nc4ccc(N5CCN(C)CC5)cc4OC)nc32)c1	
305 nM	> 1000 nM	> 10000 nM	63.8 nM	C=CC(=O)N1CCC(Cn2c(=O)cc(C)c3cnc(Nc4ccc(N5CCN(C)CC5)cc4OC)nc32)C1 (racemic)	
42 nM		1540 nM		C=CC(=O)Nc1cccc(Nc2nc(Nc3ccc(N4CCN(C(C)=O)CC4)cc3OC)ncc2C(F)(F)F)c1 [ROCILETINIB]	

Compound	IC50 (NCI-H1975)	IC50 [1]	IC50 (A-431)	IC50 [2]	further results
C=CC(=O)Nc1cc(Nc2nccc(-c3cn(C)c4ccccc34)n2)c(OC)cc1N(C)CCN(C)C [OSIMERTINIB]	[…]		[…]		
